Assay results as given in ChEMBL document CHEMBL4266041, “Hydroxybiphenylamide GroEL/ES Inhibitors Are Potent Antibacterials against Planktonic and Biofilm Forms of Staphylococcus aureus” (J Med Chem, 2018).
pEC50, pIC50: −log10 of the molar value. Activity calls are given as the source filed them. No cut-off for these calls is given here.

How the values were obtained:
[1] = biological target: T1, E. coli GroEL/ES (Escherichia coli, UniProt P0A6F5); assay: Inhibition of Escherichia coli GroEL expressed in Escherichia coli DH5alpha/Escherichia coli GroES expressed in Escherichia coli BL21 (DE3) assessed as reduction in GroEL/GroES-mediated denatured MDH refolding after 20 to 40 mins by spectrometric analysis
T1 sequence (P0A6F5 whole entry, looked up): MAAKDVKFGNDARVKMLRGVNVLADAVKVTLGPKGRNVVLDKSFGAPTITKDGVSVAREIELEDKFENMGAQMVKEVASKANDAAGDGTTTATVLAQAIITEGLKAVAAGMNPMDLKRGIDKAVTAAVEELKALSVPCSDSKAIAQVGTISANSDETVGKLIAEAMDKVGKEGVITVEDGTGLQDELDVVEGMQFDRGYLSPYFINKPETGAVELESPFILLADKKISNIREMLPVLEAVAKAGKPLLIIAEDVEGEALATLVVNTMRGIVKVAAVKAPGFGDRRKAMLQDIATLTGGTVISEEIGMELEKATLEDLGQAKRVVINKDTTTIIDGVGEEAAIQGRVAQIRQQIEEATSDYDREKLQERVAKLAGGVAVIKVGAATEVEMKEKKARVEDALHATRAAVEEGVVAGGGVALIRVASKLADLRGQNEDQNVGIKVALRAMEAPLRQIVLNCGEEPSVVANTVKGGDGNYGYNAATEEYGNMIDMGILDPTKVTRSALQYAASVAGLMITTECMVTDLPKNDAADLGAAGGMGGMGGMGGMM
How it was run: (§1)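 Uses E. coli GroEL/ES with a denatured MDH or rhodanese reporter. GroEL first forms a binary complex with the denatured reporter. Refolding is started by adding ATP and GroES, then reporter enzyme activity is read. DMSO is the negative control. IC50 values from replicate curves are log-averaged after ROUT outlier screening.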

[2] = biological target: T1, E. coli GroEL/ES; assay: Inhibition of Escherichia coli GroEL expressed in Escherichia coli DH5alpha/Escherichia coli GroES expressed in Escherichia coli BL21 (DE3) assessed as reduction in GroEL/GroES-mediated denatured rhodanese refolding after 45 mins by spectrometric analysis; how it was run: as §1
[3] = system: Staphylococcus aureus; assay: Antibacterial activity against Staphylococcus aureus ATCC 25923 after 6 to 8 hrs by bacterial proliferation assay; assay type: functional, organism-based
[4] = biological target: T2, Thiosulfate sulfurtransferase (Homo sapiens, UniProt Q16762); assay: Inhibition of refolded rhodanese (unknown origin) preincubated with Escherichia coli GroEL/GroES for 60 mins in absence of compound followed by compound addition by spectrometric analysis
T2 sequence (Q16762 whole entry): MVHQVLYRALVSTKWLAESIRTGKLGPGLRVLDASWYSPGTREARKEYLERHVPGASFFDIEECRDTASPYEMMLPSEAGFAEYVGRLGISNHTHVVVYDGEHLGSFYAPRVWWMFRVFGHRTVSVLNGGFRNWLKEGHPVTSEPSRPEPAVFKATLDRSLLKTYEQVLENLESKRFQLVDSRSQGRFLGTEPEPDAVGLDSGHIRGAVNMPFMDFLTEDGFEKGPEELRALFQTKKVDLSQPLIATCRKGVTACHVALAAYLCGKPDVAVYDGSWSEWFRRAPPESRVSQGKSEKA

[5] = Inhibition of refolded MDH (unknown origin) preincubated with Escherichia coli GroEL/GroES for 45 mins in absence of compound followed by compound addition and measured for 20 to 35 mins by spectrometric analysis
[6] = system: Enterococcus faecium; assay: Antibacterial activity against Enterococcus faecium ATCC 19434 after 24 hrs by bacterial proliferation assay; assay type: functional, organism-based; settings: ATCC 19434, 24 h
[7] = system: Staphylococcus aureus; assay: Antibacterial activity against methicillin-resistant Staphylococcus aureus ATCC BAA-44 after 6 to 8 hrs by bacterial proliferation assay; assay type: functional, organism-based; settings: Staphylococcus aureus, ATCC BAA-44
[8] = system: Klebsiella pneumoniae; assay: Antibacterial activity against Klebsiella pneumoniae ATCC 13883 after 6 to 8 hrs by bacterial proliferation assay; assay type: functional, organism-based
How it was run: (§2)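 Bacterial growth inhibition in liquid culture. The highest concentration tested was 100 µM. The mean was back-calculated from the average log value. Values above the top concentration were set 0.1 log unit higher.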

[9] = system: Acinetobacter baumannii; assay: Antibacterial activity against Acinetobacter baumannii ATCC 19606 after 24 hrs by bacterial proliferation assay; assay type: functional, organism-based; settings: ATCC 19606 = CIP 70.34 = JCM 6841, 24 h; how it was run: as §2
[10] = system: Pseudomonas aeruginosa; assay: Antibacterial activity against Pseudomonas aeruginosa ATCC 10145 after 24 hrs by bacterial proliferation assay; assay type: functional, organism-based; settings: ATCC 10145, 24 h; how it was run: as §2
[11] = system: Enterobacter cloacae; assay: Antibacterial activity against Enterobacter cloacae subsp. cloacae ATCC 13047 after 24 hrs by bacterial proliferation assay; assay type: functional, organism-based; settings: subsp. cloacae ATCC 13047, 24 h; how it was run: as §2
[12] = Cytotoxicity against human THLE3 cells assessed as reduction in cell viability after 48 hrs by Alamar Blue reporter assay; settings: 48 h
[13] = system: HEK293; assay: Cytotoxicity against HEK293 cells assessed as reduction in cell viability after 48 hrs by Alamar Blue reporter assay; settings: human, hek293, 48 h
[14] = Therapeutic index, ratio of CC50 for human THLE3 cells to EC50 for methicillin-resistant Staphylococcus aureus ATCC BAA-44; assay type: toxicity; settings: read-out: Ratio CC50/EC50
How it was run: (§3)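 Ratio of human-cell CC50 to MRSA (ATCC BAA-44) EC50. […] EC50 comes from inhibition of MRSA proliferation in liquid culture. Replicate values were log-transformed, screened for outliers (ROUT, Q 10%), then averaged and back-calculated. Values above 100 µM were entered as 126 µM.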

[15] = Therapeutic index, ratio of CC50 for HEK293 cells to EC50 for methicillin-resistant Staphylococcus aureus ATCC BAA-44; assay type: toxicity; settings: human, read-out: Ratio CC50/EC50; how it was run: as §3
[16] = system: Staphylococcus aureus; assay: Ratio of EC50 for bactericidal activity against Staphylococcus aureus Rosenbach ATCC 25923 in biofilms to EC50 for planktonic growth of Staphylococcus aureus Rosenbach ATCC 25923; assay type: functional
[17] = system: Staphylococcus aureus; assay: Antibiofilm activity against Staphylococcus aureus Rosenbach ATCC 25923 after 24 hrs by crystal-violet based UV-Vis spectroscopy; assay type: functional, organism-based; settings: Rosenbach ATCC 25923, 24 h
How it was run: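 ATCC 25923 colony grown overnight in TSB at 37°C with shaking, precultured 1 h in TSB + 0.5% glucose, then diluted to OD600 0.01. Incubated stagnant at 37°C for 24 h with compound (100 µM–46 nM, 3-fold, DMSO), alongside bacteria-free baseline plates. Wells washed, crystal violet stained 15 min, developed in MeOH:AcOH:H2O, A595.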

[18] = system: Staphylococcus aureus; assay: Bactericidal activity against Staphylococcus aureus Rosenbach ATCC 25923 in biofilms preincubated for 24 hrs followed by compound wash out and measured after 24 hrs; assay type: functional, organism-based
How it was run: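 ATCC 25923 preculture (TSB + 0.5% glucose, OD600 0.01) grown stagnant 24 h at 37°C to form biofilm, without compound. Wells washed 3× with PBS, then fresh TSB added with compound (100 µM–46 nM, 3-fold, DMSO) for 24 h at 37°C. Washed again, then recovered in fresh TSB 24 h at 37°C.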

[19] = system: Staphylococcus aureus; assay: Bactericidal activity against planktonic growth of Staphylococcus aureus Rosenbach ATCC 25923 preincubated for 24 hrs followed by compound wash out and measured after 24 hrs; assay type: functional, organism-based
[20] = biological target: HSP60/HSP10 (Homo sapiens, UniProt P10809); assay: Inhibition of human N-terminal octa-His-tagged HSP60 expressed in Escherichia coli Rosetta(DE3) pLysS/human HSP10 expressed in Escherichia coli Rosetta(DE3) assessed as reduction in HSP60/HSP10-mediated denatured MDH refolding after 40 to 60 mins by spectrometric analysis
Sequence of HSP60/HSP10 (P10809 whole entry): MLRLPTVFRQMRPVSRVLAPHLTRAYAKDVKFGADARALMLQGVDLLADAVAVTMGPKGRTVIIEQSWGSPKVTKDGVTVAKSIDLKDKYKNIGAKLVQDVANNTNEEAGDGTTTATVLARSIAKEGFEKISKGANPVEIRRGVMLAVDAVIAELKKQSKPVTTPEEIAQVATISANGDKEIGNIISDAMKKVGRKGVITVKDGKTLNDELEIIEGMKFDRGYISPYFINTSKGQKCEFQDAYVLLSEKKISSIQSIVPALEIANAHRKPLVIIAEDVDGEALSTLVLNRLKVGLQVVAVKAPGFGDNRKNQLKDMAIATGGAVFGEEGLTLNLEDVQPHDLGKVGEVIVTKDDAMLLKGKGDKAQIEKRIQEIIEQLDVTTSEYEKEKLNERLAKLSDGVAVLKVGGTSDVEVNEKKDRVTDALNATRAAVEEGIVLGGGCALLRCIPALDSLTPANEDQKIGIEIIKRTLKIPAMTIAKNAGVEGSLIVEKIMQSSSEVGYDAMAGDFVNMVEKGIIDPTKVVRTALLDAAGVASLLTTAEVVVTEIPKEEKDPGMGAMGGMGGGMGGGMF
Sequence of HSP60/HSP10 (P61604 whole entry, further chain): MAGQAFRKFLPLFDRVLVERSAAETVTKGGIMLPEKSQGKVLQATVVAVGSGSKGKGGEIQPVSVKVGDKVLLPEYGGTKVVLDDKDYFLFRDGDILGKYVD
How it was run: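 Human HSP60/10 refolding of denatured MDH, run the same way as the GroEL/ES-dMDH assay. A binary complex of chaperonin and denatured MDH is formed, and refolding is started with ATP and HSP10. MDH activity is the read-out. DMSO is the negative control. IC50 values from replicate curves are log-averaged after ROUT outlier screening.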

[21] = system: Staphylococcus aureus; assay: Antibacterial activity against methicillin-resistant Staphylococcus aureus ATCC BAA-44 precultured for 24 hrs passage with compound followed by subculture in presence of compound for 12 days serial passage; assay type: functional, organism-based
How it was run: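 Cells from the first well with OD600 >0.2 were sub-cultured 24 h in a fresh compound dilution series. Serial passage ran for 12 days, with EC50 determined after each passage. Averages are from triplicate analyses.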

Compound	pIC50 [1]	pIC50 [2]	pEC50 [3]	pIC50 [4]	pIC50 [5]	pEC50 [6]	pEC50 [7]	pEC50 [8]	pEC50 [9]	pEC50 [10]	pEC50 [11]	CC50 [12] [µM]	CC50 [13] [µM]	selectivity ratio [14]	selectivity ratio [15]	Ratio EC50 [16]	pEC50 [17]	pEC50 [18]	pEC50 [19]	pIC50 [20]	other results
O=C(Nc1cccc(Cl)c1)c1cc(Br)cc(Br)c1O	4.62	4.33	6.18	< 4.00	4.57	4.14	5.96	4.02	4.34	< 4.00	4.11	9.2	18	> 50	> 50						
O=C(Nc1ccc(Sc2nc3ccccc3s2)c(Cl)c1)c1cccc(Br)c1O	5.02	5.42	6.35	< 4.00	< 4.20	4.62	6.15	< 4.00	5.54	< 4.00	< 4.00	19	64			5 - 15	6.00	5.25	6.35		
O=C(Nc1cccc(Cl)c1)c1cc(Br)ccc1O	< 4.00	< 4.00	6.34	< 4.00	< 4.20	< 4.00	6.28	< 4.00	< 4.00	< 4.00	< 4.00	4.1	15			5 - 15	6.36	5.16	6.34	< 4.00	Activity [21]: Active
O=C(Nc1ccc(Sc2nc3ccccc3s2)cc1)c1cc(Br)cc(Br)c1O	5.57	5.89	6.36	< 4.00	5.08	6.06	6.28	< 4.00	< 4.00	< 4.00	< 4.00	20	66	> 50	> 50	5 - 15	6.27	5.64	6.36		
O=C(Nc1ccccc1)c1cc(Br)cc(Br)c1O [METABROMSALAN]	4.21	< 4.00	5.92	< 4.00	4.29	< 4.00	5.70	< 4.00	< 4.00	< 4.00	< 4.00	25	34	> 50	> 50						
O=C(Nc1ccc(Sc2nc3ccccc3s2)cc1)c1ccccc1O	4.40	4.06	6.70	< 4.00	< 4.20	4.17	6.39	< 4.00	< 4.00	< 4.00	< 4.00	33	74			5 - 15	6.04	5.70	6.70	< 4.00	
